These results are taken from ChEMBL document CHEMBL1765065, “Pro-soft Val-boroPro: a strategy for enhancing in vivo performance of boronic acid inhibitors of serine proteases” (J Med Chem, 2011).

Calls of active or inactive are those of the source. The calls are words filed in the database; no cut-off is given here. Starred links: 1 amine or outer side, 2 acyl side, 3 side chain; linkers in the order of their positions; H or OH if unused. Residues, ends and D or L forms follow the SMILES beside them. *: point of attachment. Suc = O=C(CCC(=O)[*:2])[*:1]; boroPro = OB(O)[C@@H]1CCCN1*

Data set [1] deals with Mus musculus. In words: Antidiabetic activity in po dosed C57BL/KS01HSDLeprdb mouse assessed as decrease in serum glucose AUC level by oral glucose tolerance test. It is filed as functional, organism-based. The method in brief: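 Diabetic male C57BL/KS01HSDLeprdb mice (nondiabetic C57BL/6NHHsd as comparison) acclimated 3 weeks and fasted 4 h. Given 0.0025, 0.01, 0.025 or 0.05 mg/kg free-inhibitor equivalent by oral gavage; vehicle H2O. Oral glucose 1 g/kg given 3 h post-dose. Glucometer blood glucose at predose, 15, 30, 60, 120 and 240 min (5 mice/group); AUC.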

Data set [2] concerns Mus musculus. The experiment in a line: Antidiabetic activity in C57BL/KS01HSDLeprdb mouse assessed as decrease in serum glucose AUC level at 0.5 mg/kg, po by oral glucose tolerance test. It is filed as functional, organism-based. The arrangement: dose 0.5 mg/kg.
Data set [3] in a line: (§1) Toxicity in po dosed Fisher rat assessed as mortality measured up to 24 hrs. It is filed as organism-based. As to conditions: Fisher, in vivo.
The target of data set [4] is T1, Dipeptidyl peptidase 4 (Homo sapiens, UniProt P27487). In words: Inhibition of DDP4 at pH 2 preincubated for 10 mins.
Target sequence in this assay (P27487 whole entry): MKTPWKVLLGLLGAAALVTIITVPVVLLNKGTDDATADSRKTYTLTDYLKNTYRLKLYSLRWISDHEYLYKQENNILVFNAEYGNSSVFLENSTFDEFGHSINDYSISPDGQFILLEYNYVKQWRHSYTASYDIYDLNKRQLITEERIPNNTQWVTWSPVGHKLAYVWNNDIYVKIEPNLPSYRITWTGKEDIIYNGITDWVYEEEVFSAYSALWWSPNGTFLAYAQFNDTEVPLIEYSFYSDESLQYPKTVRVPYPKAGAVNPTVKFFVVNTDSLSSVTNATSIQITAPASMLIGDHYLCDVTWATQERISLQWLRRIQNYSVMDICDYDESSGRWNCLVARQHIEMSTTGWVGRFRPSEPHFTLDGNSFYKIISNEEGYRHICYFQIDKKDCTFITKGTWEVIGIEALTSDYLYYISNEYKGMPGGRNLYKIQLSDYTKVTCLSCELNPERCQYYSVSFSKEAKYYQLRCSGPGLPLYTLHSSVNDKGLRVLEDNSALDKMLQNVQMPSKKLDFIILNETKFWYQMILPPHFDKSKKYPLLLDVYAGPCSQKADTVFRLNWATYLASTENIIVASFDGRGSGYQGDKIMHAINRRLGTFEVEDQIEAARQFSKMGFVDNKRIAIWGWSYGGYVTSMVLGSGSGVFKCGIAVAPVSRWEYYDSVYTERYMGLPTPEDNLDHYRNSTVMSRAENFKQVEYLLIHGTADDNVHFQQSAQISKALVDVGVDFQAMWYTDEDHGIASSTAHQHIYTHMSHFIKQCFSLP
For data set [5], the target named is T1, Dipeptidyl peptidase 4. The experiment in a line: Inhibition of DDP4 at pH 7.4 preincubated for 10 mins.
Target sequence in this assay (P27487 whole entry): as above
Data set [6] can be described thus: Chemical stability of the compound assessed as half life at physiological pH. It is filed as physicochemical.
Data set [7] has as its target T1, Dipeptidyl peptidase 4. In words: Inhibition of DDP4 at pH 7.4 preincubated with alpha-chymotrypsin up to 8 hrs. The method in brief: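 Prodrug preincubated with 0.1 mM α-chymotrypsin for 0, 0.5, 1, 2, 4, 6 or 24 h before purified DPPIV was added. The DPPIV assay then followed: 0.3 mM H-Ala-Pro-pNA, A410, HEPES/NaCl buffer.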
Target sequence in this assay (P27487 whole entry): as above
The target of data set [8] is T1, Dipeptidyl peptidase 4. In words: Inhibition of DDP4. The method in brief: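 Purified DPPIV (~1 nM) in 0.1 M HEPES, 0.14 M NaCl, pH 7.4 or 8.0, at 25 or 37 °C. Inhibitor (10^-5 to 10^-11 M) preincubated 10 min with enzyme before 0.3 mM H-Ala-Pro-pNA; A410 read. Stocks made in HCl pH 2.0 or buffer pH 7.4/8.0 and diluted just before use.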
Target sequence in this assay (P27487 whole entry, looked up): as the sequence (P27487 whole entry) above
A short description of data set [9]: Inhibition of alpha-chymotrypsin.
The nature of data set [10]: Effect on pro-drug activation assessed as Chg-Pro formation by mass spectrometry. It is filed as physicochemical. The method in brief: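 Prodrug (10 mM stock) incubated with purified DPPIV (2 μM stock) or no enzyme in 0.1 M HEPES, 0.14 M NaCl, pH 8.0, for 10 min at 25 °C. Desalted on C18 and lyophilized. Chg-Pro detected by reverse-phase HPLC-MS scanning its m/z; Chg-Pro was the reference.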

The test system of data set [11] is Mus musculus. The experiment in a line: DDP4-mediated pro-drug activation in ip dosed wild type C57BL/6 mouse assessed as pro-drug level in serum by LC/MS analysis. The settings on record: in vivo. It is filed as organism-based. The method in brief:
(§2)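 Wild-type C57BL/6 (CD26+/+) or DPPIV knockout (CD26-/-) mice, 3 per group, acclimated ≥1 week. Given 50 μg ip in PBS. Blood taken by cardiac puncture after 5 min and treated with 10% TCA. Supernatant intact prodrug quantified by reverse-phase HPLC-MS base peak chromatograms.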

In data set [12] the test system is Mus musculus. In words: DDP4-mediated pro-drug activation in ip dosed CD26 -/- mouse assessed as pro-drug level in serum by LC/MS analysis. It is filed as organism-based. The settings on record: in vivo. The method, boiled down:
as §2

The next data set has as its system Rattus norvegicus. Described as §1. It is filed as organism-based. The settings on record: in vivo, 24 h.

Turning to `CC(C)[C@H](N)C(=O)N1CCC[C@H]1B(O)O` [TALABOSTAT], the Activity result with Mus musculus [1] was “Dose-dependent effect”. Besides, the result with Mus musculus [2] was inactive. Also, the median lethal dose (LD50) at 24 h in data set [3] was determined as 0.5 mg/kg.

Turning to `C[C@H](NC(=O)[C@@H]1CCCN1C(=O)[C@@H](N)Cc1ccccc1)C(=O)N1CCC[C@H]1B(O)O`, the IC50 against Dipeptidyl peptidase 4 [4] stood at 8.3 nM; at Dipeptidyl peptidase 4 [5], 7 nM.

As to `CC(=O)N[C@H](C(=O)N1CCC[C@H]1B(O)O)C(C)C`, the half-life in data set [6] came to 30 min.

As for `C[C@H](NC(=O)CCC(=O)O)C(=O)N[C@@H](C)C(=O)N1CCC[C@H]1C(=O)N[C@@H](Cc1ccccc1)C(=O)N[C@@H](C)C(=O)N1CCC[C@H]1B(O)O` (Suc-AAPFA-boroPro), the concentration for half-maximal inhibition (IC50) on Dipeptidyl peptidase 4 [7] came out at 0.7 nM. In addition, the inhibition entry (on Dipeptidyl peptidase 4 [8]; in [9]) was “inactive” throughout.

`CC(C)[C@H](NC(=O)[C@@H]1CCCN1C(=O)[C@@H](N)C1CCCCC1)C(=O)N1CCC[C@H]1B(O)O`: the IC50 was 20 nM on Dipeptidyl peptidase 4 [4] and 19 nM against Dipeptidyl peptidase 4 [5]. Besides, the Activity result was “Not Active” in [10]; “Not Active” in the data set with Mus musculus [11]; “Active” in the data set on Mus musculus [12]; “Dose-dependent effect” with Mus musculus [1]; “Non-toxic” with Rattus norvegicus. Also, in the data set on Mus musculus [2], the outcome was Active.

Usually LD50 stands for the dose at which mortality reaches 50%. What is called IC50 is the concentration that inhibits the measured activity by half. A high value points to lower potency. As a reminder, the half-life is the time in which the quantity being followed falls by half.
